Results: the RNAGym collection of RNA variant scans (doi:10.1126/science.aae0568)
Fewer inactive variants are shown than the library holds.

B1: tRNA (parent)
chain: GUUCCGUUGGCGUAAUGGUAACGCGUCUCCCUCCUAAGGAGAAGACUGCGGGUUCGAGUCCCGUACGGAACG

Variants of: B1
Test: yeast fitness relative to wild type (ratio to wild type); higher = fitter; tRNA-Arg(CCU), competitive growth, 37 C, YPD
Summary of the method: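 Changes in genotype frequencies gave Darwinian fitness relative to wild type. Frequencies were read by 100-nucleotide paired-end sequencing of gene amplicons before and after pooled Saccharomyces cerevisiae strains, carrying tRNA-Arg(CCU) gene variants at the native locus, were competed in YPD at 37°C for 24 hours in six replicates. A genotype was kept only with ≥ 100 starting reads, and estimates < 0.5 were set to 0.5.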
For GUUCCGUUGGCGUAAUGGUAACGCGUCUCCCUCCUAAGGAGAAGACUGCGGGUUAGGGUCCCGUACGGAACG [C55A A57G], the yeast fitness was 0.671. GUUCCGUUGGCGUAAUGGUAACGCGUCUCCCUCCUAAGGAGAAGACUGCGGGUUAGUGUCCCGUACGGAACG [C55A A57U] gave a yeast fitness of 0.694. GUUCCGUUGGCGUAAUGGUAACGCGUCUCCCUCCUAAGGAGAAGACUGCGGGUUAGCGUCCCGUACGGAACG [C55A A57C] gave a yeast fitness of 0.597. Work on GUUCCGUUGGCGUAAUGGUAACGCGUCUCCCUCCUAAGGAGAAGACUGCGGGUCCGGGUCCCGUACGGAACG [U54C A57G] yielded a yeast fitness of 0.919. Work on GUUCCGUUGGCGUAAUGGUAACGCGUCUCCCUCCUAAGGAGAAGACUGCGGGUCCGCGUCCCGUACGGAACG [U54C A57C] yielded a yeast fitness of 0.619. Work on GUUCCGUUGGCGUAAUGGUAACGCGUCUCCCUCCUAAGGAGAAGACUGCGGGUACGAGUCCUGUGCGAAACG [U54A C62U A65G G68A] yielded a yeast fitness of at most 0.5. Variant GUUCCGUUGGCGUAAUGGUAACGCGUCUCCCUCCUAAGGAGAAGACUGCGGGUGCGAGUCGUGUUCGGAACG [U54G C61G C62U A65U] has a yeast fitness of at most 0.5. With GUUCCGUUGGCGUAAUGGUAACGCGUCUCCCUCCUAAGGAGAAGACUGCGGGUCCGAGUCCCGAACGGUACG [U54C U64A A69U] the yeast fitness was 0.698. Variant GUUCCGUUGGCGUAAUGGUAACGCGUCUCCCUCCUAAGGAGAAGACUGCGGGUCCAAGUCCAGUACGGAACG [U54C G56A C62A] has a yeast fitness of at most 0.5. With GUUCCGUUGGCGUAAUGGUAACGCGUCUCCCUCCUAAGGAGAAGACUGCGGGUGCGAGUCCCGUAAGGAACG [U54G C66A] the yeast fitness was 0.549. GUUCCGUUGGCGUAAUGGUAACGCGUCUCCCUCCUAAGGAGAAGACUGCGGGUGCGAGUCCCGUAUGGAACG [U54G C66U] showed a yeast fitness of 0.653. In the case of GUUCCGUUGGCGUAAUGGUAACGCGUCUCCCUCCUAAGGAGAAGACUGCGGGUGCGAGUUCCGUACGGAACG [U54G C60U], the yeast fitness is reported as at most 0.5. GUUCCGUUGGCGUAAUGGUAACGCGUCUCCCUCCUAAGGAGAAGACUGCGGGUACGAGUCCUGUACGGAACG [U54A C62U] gave a yeast fitness of 0.59. With GUUCCGUUGGCGUAAUGGUAACGCGUCUCCCUCCUAAGGAGAAGACUGCGGGUACGAGUCCCGUACGGCACG [U54A A69C] the yeast fitness was 0.658. Work on GUUCCGUUGGCGUAAUGGUAACGCGUCUCCCUCCUAAGGAGAAGACUGCGGGGUCGACUCCCGUACGGAACG [U53G G58C] yielded a yeast fitness of 0.716. Work on GUUCCGUUGGCGUAAUGGUAACGCGUCUCCCUCCUAAGGAGAAGACUGCGGGGUCGAGUCCCCUACGGCACG [U53G G63C A69C] yielded a yeast fitness of at most 0.5. GUUCCGUUGGCGUAAUGGUAACGCGUCUCCCUCCUAAGGAGAAGACUGCGGGUGCGAGUCCGGUACGGAACG [U54G C62G] showed a yeast fitness of 0.559. Variant GUUCCGUUGGCGUAAUGGUAACGCGUCUCCCUCCUAAGGAGAAGACUGCGGGUACGAGUCCCGCACGGAACG [U54A U64C] has a yeast fitness of 0.683. In the case of GUUCCGUUGGCGUAAUGGUAACGCGUCUCCCUCCUAAGGAGAAGACUGCGGGUCCGAGUCCCGUACGGCACG [U54C A69C], the yeast fitness is reported as 0.965. For GUUCCGUUGGCGUAAUGGUAACGCGUCUCCCUCCUAAGGAGAAGACUGCGGGUCCGAGUCCCGUACGGUACG [U54C A69U], the yeast fitness was 0.986. GUUCCGUUGGCGUAAUGGUAACGCGUCUCCCUCCUAAGGAGAAGACUGCGGGUCCGAGUCCAGUACGGAACG [U54C C62A] showed a yeast fitness of 0.595. Work on GUUCCGUUGGCGUAAUGGUAACGCGUCUCCCUCCUAAGGAGAAGACUGCGGGUGCGAGUCCCGUUCAGAACG [U54G A65U G67A] yielded a yeast fitness of 0.545. Variant GUUCCGUUGGCGUAAUGGUAACGCGUCUCCCUCCUAAGGAGAAGACUGCGGGUCCCAGUCCCGUACGGAACG [U54C G56C] has a yeast fitness of 0.593. GUUCCGUUGGCGUAAUGGUAACGCGUCUCCCUCCUAAGGAGAAGACUGCGGGUCCGAGUCCCGUACUGAACG [U54C G67U] gave a yeast fitness of 0.798. Work on GUUCCGUUGGCGUAAUGGUAACGCGUCUCCCUCCUAAGGAGAAGACUGCGGGUAUGAGUCCCGUACGGAACG [U54A C55U] yielded a yeast fitness of 0.615. For GUUCCGUUGGCGUAAUGGUAACGCGUCUCCCUCCUAAGGAGAAGACUGCGGGUCGGUGUCCUGUACGGAACG [U54C C55G A57U C62U], the yeast fitness was at most 0.5. GUUCCGUUGGCGUAAUGGUAACGCGUCUCCCUCCUAAGGAGAAGACUGCGGGUCGGAGUCCCGUACGGAACG [U54C C55G] showed a yeast fitness of 0.654. With GUUCCGUUGGCGUAAUGGUAACGCGUCUCCCUCCUAAGGAGAAGACUGCGGGUCCGAGUCCCAUACGGAACG [U54C G63A] the yeast fitness was 0.701. For GUUCCGUUGGCGUAAUGGUAACGCGUCUCCCUCCUAAGGAGAAGACUGCGGGUGCGAGUCGCGUUCGGAACG [U54G C61G A65U], the yeast fitness was 0.596. Variant GUUCCGUUGGCGUAAUGGUAACGCGUCUCCCUCCUAAGGAGAAGACUGCGGGUAGGAGUCCCGUCCGGAACG [U54A C55G A65C] has a yeast fitness of 0.627. In the case of GUUCCGUUGGCGUAAUGGUAACGCGUCUCCCUCCUAAGGAGAAGACUGCGGGUACGAGUCCCGUCCGGAACG [U54A A65C], the yeast fitness is reported as 0.724. GUUCCGUUGGCGUAAUGGUAACGCGUCUCCCUCCUAAGGAGAAGACUGCGGGUACGAGCCCCGCACGGAACG [U54A U59C U64C] gave a yeast fitness of at most 0.5. Variant GUUCCGUUGGCGUAAUGGUAACGCGUCUCCCUCCUAAGGAGAAGACUGCGGGUUAGCGUCCCGUACGCAACG [C55A A57C G68C] has a yeast fitness of 0.5. GUUCCGUUGGCGUAAUGGUAACGCGUCUCCCUCCUAAGGAGAAGACUGCGGGUUAGAGUCCCGUACGGAACG [C55A] gave a yeast fitness of 0.656. GUUCCGUUGGCGUAAUGGUAACGCGUCUCCCUCCUAAGGAGAAGACUGCGGGUGCGAGUCCCGUGCGUACCG [U54G A65G G68U A70C] showed a yeast fitness of at most 0.5. GUUCCGUUGGCGUAAUGGUAACGCGUCUCCCUCCUAAGGAGAAGACUGCGGGUCCGAGCCCCGUACGGAACG [U54C U59C] showed a yeast fitness of 0.714. For GUUCCGUUGGCGUAAUGGUAACGCGUCUCCCUCCUAAGGAGAAGACUGCGGGUCCGAGACCCGUACGGAACG [U54C U59A], the yeast fitness was 0.82.
